# In ChEMBL document CHEMBL5696442, “Discovery of type II inhibitors of TGFβ-activated kinase 1 (TAK1) and mitogen-activated protein kinase kinase kinase kinase 2 (MAP4K2)” (J Med Chem, 2015):
# Legend:
# [1] = target: Cyclin-dependent kinase 10 (Homo sapiens) (UniProt Q15131); assay: Inhibition of CDK10 Lys2 labeling site in human A-375 cells at 5 uM by KiNativ Profiling analysis relative to control; type: cell-based
# How it was run: (§1)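 Intact A375 melanoma cells were treated with compound at 5 or 0.5 μM, then lysed. Lysate kinases were labeled with a lysine-reactive ATP or ADP-biotin probe (KiNativ). Inhibition is read as protection of each kinase labeling site from probe labeling.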
# [2] = target: Tyrosine-protein kinase Fer (Homo sapiens, UniProt P16591); assay: Inhibition of FER Lys1 labeling site harbouring TSVAVKTCKEDLPQELKin human A-375 cells at 5 uM by KiNativ Profiling analysis relative to control; type: cell-based
# Chain of Tyrosine-protein kinase Fer (P16591 whole entry, looked up): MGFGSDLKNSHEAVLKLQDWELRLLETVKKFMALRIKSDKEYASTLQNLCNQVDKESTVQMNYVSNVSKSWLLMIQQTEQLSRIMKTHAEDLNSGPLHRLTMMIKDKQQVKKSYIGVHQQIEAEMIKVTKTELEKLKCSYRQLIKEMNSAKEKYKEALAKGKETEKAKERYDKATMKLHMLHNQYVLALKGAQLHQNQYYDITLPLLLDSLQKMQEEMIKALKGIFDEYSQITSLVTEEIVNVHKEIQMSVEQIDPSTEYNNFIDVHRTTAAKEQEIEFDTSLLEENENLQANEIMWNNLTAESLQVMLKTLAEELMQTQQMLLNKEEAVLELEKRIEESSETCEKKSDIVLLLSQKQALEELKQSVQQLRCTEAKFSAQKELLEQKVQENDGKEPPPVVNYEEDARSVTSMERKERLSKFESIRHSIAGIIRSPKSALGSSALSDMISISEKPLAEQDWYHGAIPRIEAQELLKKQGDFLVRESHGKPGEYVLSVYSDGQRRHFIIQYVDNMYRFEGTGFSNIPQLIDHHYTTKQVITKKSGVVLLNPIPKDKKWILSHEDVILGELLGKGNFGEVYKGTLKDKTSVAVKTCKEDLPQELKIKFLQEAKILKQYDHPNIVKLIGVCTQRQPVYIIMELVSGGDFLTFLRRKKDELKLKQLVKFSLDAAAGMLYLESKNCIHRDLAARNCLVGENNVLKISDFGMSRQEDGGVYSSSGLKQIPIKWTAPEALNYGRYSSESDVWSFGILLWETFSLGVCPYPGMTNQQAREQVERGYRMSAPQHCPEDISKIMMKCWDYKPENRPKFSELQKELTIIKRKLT
# [3] = target: Tyrosine-protein kinase JAK1 (Homo sapiens) (UniProt P23458); assay: Inhibition of JAK1 in human A-375 cells at 5 uM by KiNativ Profiling analysis relative to control; type: cell-based
# Chain of Tyrosine-protein kinase JAK1 (Homo sapiens) (P23458 whole entry): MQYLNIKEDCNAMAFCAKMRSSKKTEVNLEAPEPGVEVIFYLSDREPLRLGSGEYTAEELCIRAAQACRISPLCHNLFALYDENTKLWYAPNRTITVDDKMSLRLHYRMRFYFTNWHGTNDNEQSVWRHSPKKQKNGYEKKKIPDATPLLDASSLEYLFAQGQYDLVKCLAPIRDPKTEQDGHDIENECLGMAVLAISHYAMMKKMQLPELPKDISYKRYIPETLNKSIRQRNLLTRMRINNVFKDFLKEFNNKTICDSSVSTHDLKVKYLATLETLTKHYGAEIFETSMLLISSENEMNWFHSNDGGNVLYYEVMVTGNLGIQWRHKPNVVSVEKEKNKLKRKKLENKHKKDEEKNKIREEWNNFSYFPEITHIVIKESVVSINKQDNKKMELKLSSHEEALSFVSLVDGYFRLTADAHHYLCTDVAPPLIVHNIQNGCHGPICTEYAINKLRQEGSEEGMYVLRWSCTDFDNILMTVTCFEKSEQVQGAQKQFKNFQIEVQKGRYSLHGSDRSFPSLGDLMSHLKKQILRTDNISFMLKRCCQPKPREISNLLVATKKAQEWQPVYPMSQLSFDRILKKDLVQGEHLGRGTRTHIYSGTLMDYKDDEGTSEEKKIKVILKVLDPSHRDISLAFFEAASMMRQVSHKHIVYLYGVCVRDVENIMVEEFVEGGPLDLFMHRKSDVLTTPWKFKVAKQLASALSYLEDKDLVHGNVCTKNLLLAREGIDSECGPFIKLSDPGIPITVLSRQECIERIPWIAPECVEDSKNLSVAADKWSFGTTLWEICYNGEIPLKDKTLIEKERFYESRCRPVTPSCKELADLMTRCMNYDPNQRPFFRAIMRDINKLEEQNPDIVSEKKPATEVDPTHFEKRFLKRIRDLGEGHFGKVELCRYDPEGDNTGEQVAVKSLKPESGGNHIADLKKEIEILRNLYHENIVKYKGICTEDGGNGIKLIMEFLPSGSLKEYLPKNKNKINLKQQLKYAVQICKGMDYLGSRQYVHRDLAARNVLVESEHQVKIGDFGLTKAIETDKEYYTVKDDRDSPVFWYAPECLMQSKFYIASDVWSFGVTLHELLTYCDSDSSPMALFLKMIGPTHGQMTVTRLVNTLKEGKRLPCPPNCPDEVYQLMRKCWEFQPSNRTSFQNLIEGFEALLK
# [4] = target: T1, Aurora kinase A (Homo sapiens) (UniProt O14965); assay: Inhibition of AurA Lys2 labeling site in human A-375 cells at 0.5 uM by KiNativ Profiling analysis relative to control; type: cell-based; how it was run: as §1
# T1 sequence (whole entry): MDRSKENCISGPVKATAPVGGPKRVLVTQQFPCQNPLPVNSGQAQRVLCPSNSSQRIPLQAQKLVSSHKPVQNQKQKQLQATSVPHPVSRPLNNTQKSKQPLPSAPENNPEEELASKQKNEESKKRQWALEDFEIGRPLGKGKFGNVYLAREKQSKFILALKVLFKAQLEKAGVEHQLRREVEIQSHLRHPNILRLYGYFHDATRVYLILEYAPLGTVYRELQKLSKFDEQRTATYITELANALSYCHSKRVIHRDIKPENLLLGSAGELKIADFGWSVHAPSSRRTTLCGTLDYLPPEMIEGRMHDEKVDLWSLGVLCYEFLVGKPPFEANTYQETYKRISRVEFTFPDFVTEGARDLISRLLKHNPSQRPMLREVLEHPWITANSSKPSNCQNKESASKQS
# [5] = target: DNA-PK/Ku70/Ku85 (Homo sapiens) (UniProt P78527+P12956+P13010); assay: Inhibition of DNAPK ATP labeling site harbouring GHDEREHPFLVKGGEDLR in human A-375 cells at 0.5 uM by KiNativ Profiling analysis relative to control; type: cell-based
# How it was run: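 Live A375 melanoma cells were treated with compound at 0.5 or 5 μM, then lysed. Lysates were labeled with a lysine-reactive ATP or ADP-biotin probe. The read-out was protection of each kinase probe-labeling site from labeling, relative to control.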
# [6] = target: Serine/threonine-protein kinase 10 (Homo sapiens) (UniProt O94804); assay: Inhibition of LOK Lys1 labeling site harbouring NKETGALAAAKVIETK in human A-375 cells at 0.5 uM by KiNativ Profiling analysis relative to control; type: cell-based
# [7] = target: Cyclin-dependent kinase 2 (Homo sapiens) (UniProt P24941); assay: Inhibition of CDK2 Lys1 labeling site in human A-375 cells at 0.05 uM by KiNativ Profiling analysis relative to control; type: cell-based
# [8] = target: Serine/threonine-protein kinase Nek7 (Homo sapiens) (UniProt Q8TDX7); assay: Inhibition of NEK7 Lys2 labeling site in human A-375 cells at 0.05 uM by KiNativ Profiling analysis relative to control; type: cell-based
# Chain of Serine/threonine-protein kinase Nek7 (Homo sapiens) (Q8TDX7 whole entry, looked up): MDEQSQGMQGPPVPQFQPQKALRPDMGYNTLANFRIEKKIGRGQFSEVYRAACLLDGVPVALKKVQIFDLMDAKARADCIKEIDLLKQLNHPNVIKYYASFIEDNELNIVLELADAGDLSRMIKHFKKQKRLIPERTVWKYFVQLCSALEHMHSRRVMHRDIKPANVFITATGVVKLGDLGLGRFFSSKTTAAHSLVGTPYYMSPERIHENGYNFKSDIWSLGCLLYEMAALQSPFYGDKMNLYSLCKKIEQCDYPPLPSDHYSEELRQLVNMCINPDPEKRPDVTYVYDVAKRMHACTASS
# [9] = target: T2, Serine/threonine-protein kinase Nek9 (Homo sapiens) (UniProt Q8TD19); assay: Inhibition of NEK9 Lys2 labeling site in human A-375 cells at 0.05 uM by KiNativ Profiling analysis relative to control; type: cell-based
# T2 sequence (whole entry): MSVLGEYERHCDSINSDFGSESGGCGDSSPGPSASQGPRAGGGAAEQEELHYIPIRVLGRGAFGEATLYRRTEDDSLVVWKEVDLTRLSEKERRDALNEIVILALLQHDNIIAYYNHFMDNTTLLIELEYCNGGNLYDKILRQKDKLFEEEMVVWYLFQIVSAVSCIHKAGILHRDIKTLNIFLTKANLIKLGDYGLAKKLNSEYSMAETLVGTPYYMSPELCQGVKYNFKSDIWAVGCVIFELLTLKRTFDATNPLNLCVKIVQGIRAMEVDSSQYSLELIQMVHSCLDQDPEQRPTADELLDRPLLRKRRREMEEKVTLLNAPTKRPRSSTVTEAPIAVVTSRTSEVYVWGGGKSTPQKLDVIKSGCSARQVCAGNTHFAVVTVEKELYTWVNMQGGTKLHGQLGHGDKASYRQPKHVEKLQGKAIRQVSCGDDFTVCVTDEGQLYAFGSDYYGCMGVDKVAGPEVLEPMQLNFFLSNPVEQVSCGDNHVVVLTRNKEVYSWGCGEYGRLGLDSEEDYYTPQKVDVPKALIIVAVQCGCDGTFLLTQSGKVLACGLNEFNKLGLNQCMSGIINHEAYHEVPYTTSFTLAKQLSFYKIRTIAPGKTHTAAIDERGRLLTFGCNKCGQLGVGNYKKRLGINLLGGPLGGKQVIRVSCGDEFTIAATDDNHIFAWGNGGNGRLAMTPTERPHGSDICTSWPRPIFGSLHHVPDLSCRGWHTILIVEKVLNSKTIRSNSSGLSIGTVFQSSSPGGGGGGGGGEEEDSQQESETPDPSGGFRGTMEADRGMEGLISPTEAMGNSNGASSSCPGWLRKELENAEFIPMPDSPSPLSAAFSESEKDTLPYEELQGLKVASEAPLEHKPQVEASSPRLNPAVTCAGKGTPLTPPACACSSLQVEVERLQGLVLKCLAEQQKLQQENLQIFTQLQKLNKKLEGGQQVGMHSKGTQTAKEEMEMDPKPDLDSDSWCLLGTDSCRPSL
# [10] = target: Ribosomal protein S6 kinase alpha-3 (Homo sapiens) (UniProt P51812); assay: Inhibition of RSK2 domain2 Lys2 labeling site in human A-375 cells at 0.05 uM by KiNativ Profiling analysis relative to control; type: cell-based
# Chain of Ribosomal protein S6 kinase alpha-3 (Homo sapiens) (P51812 whole entry, the tested form may be a part): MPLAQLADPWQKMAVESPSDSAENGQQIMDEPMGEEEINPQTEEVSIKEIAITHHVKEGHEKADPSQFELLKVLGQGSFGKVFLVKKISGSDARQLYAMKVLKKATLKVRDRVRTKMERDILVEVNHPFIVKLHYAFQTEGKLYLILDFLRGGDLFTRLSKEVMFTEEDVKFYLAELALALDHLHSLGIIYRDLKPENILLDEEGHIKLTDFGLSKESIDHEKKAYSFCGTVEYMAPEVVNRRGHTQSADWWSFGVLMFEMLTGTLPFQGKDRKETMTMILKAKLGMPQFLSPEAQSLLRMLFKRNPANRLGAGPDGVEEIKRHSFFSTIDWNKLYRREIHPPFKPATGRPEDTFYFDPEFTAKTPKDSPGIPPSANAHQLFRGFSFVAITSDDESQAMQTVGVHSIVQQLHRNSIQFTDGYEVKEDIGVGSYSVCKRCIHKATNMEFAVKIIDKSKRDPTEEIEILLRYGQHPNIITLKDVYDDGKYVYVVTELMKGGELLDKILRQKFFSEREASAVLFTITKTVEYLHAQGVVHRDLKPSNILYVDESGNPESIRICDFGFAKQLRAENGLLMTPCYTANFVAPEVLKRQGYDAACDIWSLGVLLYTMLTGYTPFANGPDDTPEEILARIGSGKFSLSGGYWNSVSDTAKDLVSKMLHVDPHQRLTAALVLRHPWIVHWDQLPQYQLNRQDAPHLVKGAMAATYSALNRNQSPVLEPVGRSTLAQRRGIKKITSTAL
# [11] = target: Serine/threonine-protein kinase WNK2 (Homo sapiens) (UniProt Q9Y3S1); assay: Inhibition of Wnk2 Lys2 labeling site in human A-375 cells at 0.05 uM by KiNativ Profiling analysis relative to control; type: cell-based
# [12] = target: Tyrosine-protein kinase ABL1 (Homo sapiens, UniProt P00519); assay: Inhibition of ABL ACT labeling site in human Huh-7 cell lysate at 1 uM by KiNativ Profiling analysis relative to control; type: subcellular
# Chain of Tyrosine-protein kinase ABL1 (P00519 whole entry): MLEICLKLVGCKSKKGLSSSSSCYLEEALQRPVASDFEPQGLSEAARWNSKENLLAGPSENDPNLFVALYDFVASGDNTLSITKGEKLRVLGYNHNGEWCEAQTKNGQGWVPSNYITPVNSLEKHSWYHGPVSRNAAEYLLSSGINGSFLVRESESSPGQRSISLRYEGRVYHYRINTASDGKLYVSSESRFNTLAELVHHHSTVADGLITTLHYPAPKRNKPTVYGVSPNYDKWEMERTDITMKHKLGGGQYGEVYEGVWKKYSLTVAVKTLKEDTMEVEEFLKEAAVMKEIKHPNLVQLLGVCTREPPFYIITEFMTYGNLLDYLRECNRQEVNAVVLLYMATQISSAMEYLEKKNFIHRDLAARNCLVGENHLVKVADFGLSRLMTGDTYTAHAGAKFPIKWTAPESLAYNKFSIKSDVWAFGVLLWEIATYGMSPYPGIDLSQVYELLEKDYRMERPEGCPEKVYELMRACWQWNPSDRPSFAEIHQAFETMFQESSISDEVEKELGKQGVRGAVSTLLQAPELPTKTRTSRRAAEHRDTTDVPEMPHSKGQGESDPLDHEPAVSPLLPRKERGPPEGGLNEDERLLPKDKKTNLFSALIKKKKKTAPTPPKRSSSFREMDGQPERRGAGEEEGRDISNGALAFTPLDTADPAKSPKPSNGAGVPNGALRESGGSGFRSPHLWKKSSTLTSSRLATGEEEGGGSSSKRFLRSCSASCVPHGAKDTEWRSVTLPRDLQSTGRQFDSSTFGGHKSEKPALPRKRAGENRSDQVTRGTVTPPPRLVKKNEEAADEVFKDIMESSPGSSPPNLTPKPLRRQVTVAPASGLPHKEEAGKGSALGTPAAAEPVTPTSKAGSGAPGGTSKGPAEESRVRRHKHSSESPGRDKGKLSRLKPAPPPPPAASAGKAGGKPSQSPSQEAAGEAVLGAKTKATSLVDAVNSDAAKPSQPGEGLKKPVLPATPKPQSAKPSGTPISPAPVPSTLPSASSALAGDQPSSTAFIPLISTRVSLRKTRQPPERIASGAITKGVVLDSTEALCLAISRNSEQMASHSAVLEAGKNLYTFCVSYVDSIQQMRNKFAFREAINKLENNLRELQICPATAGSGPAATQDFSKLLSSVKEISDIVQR
# Chain of Cyclin-dependent kinase 10 (Homo sapiens) (Q15131 whole entry): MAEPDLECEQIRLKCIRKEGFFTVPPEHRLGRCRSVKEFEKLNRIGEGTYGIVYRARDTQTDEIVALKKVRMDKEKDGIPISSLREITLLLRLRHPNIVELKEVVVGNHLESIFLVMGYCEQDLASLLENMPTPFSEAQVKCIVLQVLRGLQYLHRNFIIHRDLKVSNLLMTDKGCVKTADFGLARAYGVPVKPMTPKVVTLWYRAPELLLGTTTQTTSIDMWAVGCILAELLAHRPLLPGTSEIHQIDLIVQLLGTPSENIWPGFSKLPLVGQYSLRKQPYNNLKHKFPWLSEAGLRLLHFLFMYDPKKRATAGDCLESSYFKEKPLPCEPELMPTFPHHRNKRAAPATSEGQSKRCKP
Structure (SMILES),inhibition [1],inhibition [2],inhibition [3],inhibition [4],inhibition [5],inhibition [6],inhibition [7],inhibition [8],inhibition [9],inhibition [10],inhibition [11],inhibition [12]
CCN1CCN(Cc2ccc(NC(=O)c3ccc(C)c(Oc4ccnc5[nH]ccc45)c3)cc2C(F)(F)F)CC1,65.4%,98.1%,3.9%,12%,3.6%,74.7%,16.1%,10.6%,4.2%,2.2%,-3.5%,
CNc1cc(Oc2cc(C(=O)Nc3cc(-n4cnc(C)c4)cc(C(F)(F)F)c3)ccc2C)ncn1,,,,,,,,,,,,59.7%
CNc1cc(Oc2cc(C(=O)Nc3cc(N4CCN(C)CC4)cc(C(F)(F)F)c3)ccc2C)ncn1,,,,,,,,,,,,49.4%
CCN1CCN(Cc2ccc(NC(=O)c3ccc(C)c(/C=C/c4cnc5[nH]ccc5c4OC)c3)cc2C(F)(F)F)CC1,11.5%,77.9%,27%,0.7%,9.6%,61.8%,13.8%,5.8%,2%,0.3%,7.1%,
